A selection: hits, their analogues and other compounds. The true share with any hit is near 2.2%.
SIAE inh = human SIAE inhibitors, primary screen, biochemical, fluorescence polarization, FP-Rh probe, 1536-well HTS; Sialate O-acetylesterase (Homo sapiens), Q9HAT2; inhibition, % at 9.66 µM; AID 1053197, 2014; SIAE FP-Rh probe binding; 370,000 tested, 0.69% active;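 active = inhibition above a cutoff: mean of compounds within the control limits plus 3 SD of those, cut at about 17% in these data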;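 also: 0% = plate median of compound wells and 100% = probe without SIAE protein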
TCR-CD3 inh = inhibitors of human TCR-CD3 interaction, primary screen, biochemical, fluorescence, TAMRA-labeled TCR probe; T-cell receptor (TCR); inhibition, % at 9.4 µM; 360,000 tested, 0.37% active; AID 651800, 2012; in the data active = inhibition above about 19%;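 also: recombinant mutant TCR 2C K166C tagged with TAMRA read by polarization; 0% = receptor in buffer alone and 100% = receptor with positive control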
LEDGF integ inh = blockers of LEDGF/p75-dependent integrase strand transfer – biochemical, TR-FRET, high throughput, primary screen; TR-FRET IN-LEDGF/p75 DNA integration, Eu/Cy5; 370,000 tested, 0.64% active; inhibition, % at 3.7 µM; HIV-1 integrase (with human LEDGF/p75);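 active = inhibition above the screen-wide mean plus 3 SD, cut at about 13% in these data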;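 also: signal is the Cy5 over europium emission ratio at 671 and 618 nm; 0% = plate median of compound wells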
HTRA1 inhibitor = HTRA1 serine protease inhibitors, primary screen, biochemical, fluorescence polarization, HTS; Q92743; recombinant HTRA1, FP-rhodamine activity-based probe; inhibition, % at 5.96 µM; 340,000 tested, 0.5% active; AID 504803, 2011; in the data active = inhibition above about 36%;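 also: 0% = enzyme with DMSO and 100% = wells lacking enzyme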
ABHD4 inh = ABHD4 inhibitors, primary screen, biochemical, fluorescence polarization, mouse; (Lyso)-N-acylphosphatidylethanolamine lipase (Mus musculus), Q8VD66; purified mABHD4, FP-Rh probe fluorescence polarization; inhibition, % at 8.92 µM; 370,000 tested, 0.54% active;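 active = inhibition exceeding the mean over every tested compound plus 3 SD, cut at about 30% in these data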;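 also: 0% = plate median of compound wells and 100% = S159A mutant with DMSO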
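Assay system: wild-type mouse ABHD4 protein; compound: single nominal dose of 8.92 µM, 0.89% DMSO final; schedule: 45 min + 60 min at 25 °C; measured by: FP readout, ex 525 nm / em 598 nm; evaluation: % inhibition of FP-Rh probe binding versus controls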
TDP2 absorb = human TDP2 enzyme inhibitors, primary screen, biochemical, epi absorbance, recombinant enzyme; Tyrosyl-DNA phosphodiesterase 2 (Homo sapiens), O95551; T5PNP hydrolysis, p-nitrophenol absorbance 415 nm; inhibition, % at 12.8 µM; 370,000 tested, 0.34% active;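 active = inhibition above the mean of all tested compounds plus 3 SD, set per campaign, cut at about 25% in these data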;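 also: 0% = DMSO with enzyme and 100% = buffer with substrate but no TDP2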
Target sequence (O95551 whole entry, looked up): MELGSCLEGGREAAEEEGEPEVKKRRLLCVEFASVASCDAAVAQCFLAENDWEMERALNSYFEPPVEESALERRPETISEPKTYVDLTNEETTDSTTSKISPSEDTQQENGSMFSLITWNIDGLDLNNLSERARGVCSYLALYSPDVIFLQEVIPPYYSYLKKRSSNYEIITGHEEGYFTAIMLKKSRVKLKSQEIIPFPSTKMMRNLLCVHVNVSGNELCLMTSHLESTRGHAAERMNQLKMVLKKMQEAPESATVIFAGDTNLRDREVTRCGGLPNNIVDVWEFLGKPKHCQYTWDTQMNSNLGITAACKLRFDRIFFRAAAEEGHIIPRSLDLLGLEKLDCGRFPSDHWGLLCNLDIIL
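Test system: Human TDP2 enzyme | Reagent: 5 mM T5PNP | Compound dosing: 12.8 µM single point, 1% DMSO | Incubation: Enzyme reaction with compound for 2 h at 37 °C | Technique: p-Nitrophenol epi absorbance | Read-out: % inhibition relative to enzyme-containing and enzyme-free wells | Benchmarks: High control without enzyme, low control DMSO plus TDP2 | Replicates: Singlicate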
HTRA1 conf = HTRA1 protease inhibitors, retest, confirmation, biochemical, fluorescence polarization. shares compounds with HTRA1 inhibitor. recombinant HTRA1, FP-rhodamine activity-based probe. inhibition, % at 5.96 µM. 1,600 tested, 66% active. AID 540248, 2011;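 active = mean inhibition over three repeats above a set limit taken from the earlier primary screen, cut at about 37% in these data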;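 also: 0% = HTRA1 with DMSO and 100% = wells lacking HTRA1; inhibitors block probe binding so polarization drops and inhibition rises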
The depositor's hits bear a star; nt = no result given.

SMILES | SIAE inh | TCR-CD3 inh | LEDGF integ inh | HTRA1 inhibitor | ABHD4 inh | TDP2 absorb | HTRA1 conf
Oc1c(C(c2ccccn2)N2CCCCC2)cc(Cl)c2cccnc12 (configuration not stated) | 4 | -1 | -8 | 53* | 6 | -12 | 55*
O=C(N[C@H](Cc1ccccc1)C(=O)N1CCN(Cc2ccccn2)CC1)[C@H]1O[C@@H](n2ccc(=O)[nH]c2=O)[C@H](O)[C@@H]1O | 4 | 5 | -4 | nt | 2 | -5 | nt
COc1cccc2c1C(=N)c1c(O)c3c(c(O)c1C2=O)CC(O)(C(C)=O)CC3OC1CC(N)C(O)C(C)O1 (configuration not stated) | nt | nt | nt | 41* | nt | nt | 43*
CC(=NNc1nc2ccccc2o1)c1cc2ccccc2cn1 | 5 | -1 | -2 | 56* | 16 | -5 | 70*
C=CCN1CCc2c(cc(O)c(O)c2Cl)C(c2ccccc2)C1 (configuration not stated) | -1 | -2 | -3 | 43* | 14 | -10 | 70*
O=C(NN=Cc1c(O)ccc2ccccc12)c1ccncc1 | 5 | -4 | -6 | 22 | 16 | -3 | nt
CC(C)(C)c1ccc(O)c(O)c1 | -2 | 6 | -2 | 38* | 25 | 0 | 60*
Cc1c(C(=O)N(Cc2ccc(N(C)C)cc2)CC2CCCO2)oc2ccccc12 (configuration not stated) | -1 | 2 | 0 | -3 | -5 | -28 | nt
Fc1c(F)c(F)c(N/N=C/c2c[nH]c3ccccc23)c(F)c1F | 13 | -6 | 4 | 43* | 15 | 5 | 42*
CN(C)c1cc(N/N=C/c2ccccc2C(F)(F)F)nc(N(C)C)n1 | 3 | 4 | 2 | 9 | 9 | 22 | nt
O=C(CSc1nnc(CNc2ccc(Cl)cc2)o1)Nc1nc2c(s1)CCCC2 | 5 | -2 | -1 | 38* | 26 | -1 | 5
Cc1nc(C(N)=O)c(N)n1CCc1ccccc1 | -6 | -6 | 1 | 5 | -17 | -8 | nt
CCCCCCCCCCCCCCCCn1cc[n+](CC(C)=O)c1 | nt | nt | nt | 72* | nt | nt | 86*
Cc1nc2cc(C(=O)O)ccc2n1-c1ccccc1 | -3 | 1 | 1 | 1 | 2 | 6 | nt
O=C(CSc1ncnc2ccccc12)Nc1ccc2c(c1)OCCO2 | -4 | -10 | 0 | 0 | -10 | -7 | nt
CCCCCCCCN1C(=O)[C@@H](CC(=O)N2CCN(C(=O)C3CC3)CC2)C[C@@]2(C(=O)OC)C1=C[C@H](C(C)C)O[C@@H]2C1CC1 | -2 | nt | 1 | nt | -10 | -9 | nt
Cc1ccccc1NC(=O)CSc1nnc(-c2ccco2)c(-c2ccco2)n1 | nt | nt | nt | 43* | nt | nt | 16
COc1cc(NC(C)CCc2ccccc2)cc(OC)c1OC (configuration not stated) | 10 | -1 | 3 | 40* | 18 | 0 | 27
O=C(Nc1ccc(Cl)cc1)Nc1cc(S(=O)(=O)N2CCOCC2)ccc1N1CCCC1 | 6 | -5 | 0 | 0 | 7 | 1 | nt
CC(C)(C)N1Cc2nnn(Cc3ccccc3)c2-c2cc(N3CCCCC3)ccc2S1(=O)=O | 3 | nt | -2 | nt | 16 | 2 | nt
CC1CCCCC12NC(=O)N(CC(=O)N(C)Cc1nc3ccccc3c(=O)[nH]1)C2=O (configuration not stated) | 9 | 1 | 3 | -2 | 0 | 1 | nt
CCOc1cc(CCNC(=O)c2cc3ccsc3n2C)ccc1OC | 3 | nt | 3 | nt | 3 | -5 | nt
Cn1cc([N+](=O)[O-])c(C(=O)N/N=C/c2ccc([N+](=O)[O-])cc2)n1 | -3 | 6 | 0 | 2 | 4 | -5 | nt
CN1CCN(Cc2cc(COCc3ccccc3)c3cccnc3c2O)CC1 | 6 | -2 | -6 | 50* | -2 | -9 | 87*

Screens (PubChem BioAssay)
